# Active and inactive are the calls of the source.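 The calls were made as follows: active = compounds whose response rose with dose, given a half-maximal potency and peak effect versus acetylcholine; inactive = the rest.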
# Biological target: Muscarinic acetylcholine receptor M3 (Homo sapiens) (UniProt P20309)
# Test: M3 positive allosteric modulation, counter-screen, dose response, counter-screen, human, CHO cells, calcium fluorescence (AID 588745)
# Conditions: CHO hM3 cells, Fluo-4 calcium fluorescence, PAM mode; series mostly up to 30 µM
# Procedure, shortened: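 Test system: Human M3 CHO cells | Also added: ACh EC20 followed by ACh EC80 | Incubation: Compound 144 s before EC20 ACh, EC80 ACh 86 s later, 37 °C | Signal: Intracellular calcium fluorescence with Fluo-4 AM dye | Controls: 1 mM ACh maximal response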
row,SMILES,outcome
1,Cc1nc2sc(C(=O)NCc3ccc4c(c3)OCO4)c(N)c2c(C)c1Cl,inactive
2,Cc1nc2sc(C(=O)NCc3cccc(F)c3F)c(N)c2c(C)c1Cl,inactive
3,Cc1nc2sc(C(=O)NCc3ccncc3)c(N)c2c(C)c1Cl,inactive
4,Cc1nc2sc(C(=O)NCc3cccnc3)c(N)c2c(C)c1Cl,inactive
5,Cc1nc2sc(C(=O)NCc3nccs3)c(N)c2c(C)c1Cl,inactive
6,Cc1nc2sc(C(=O)NCCc3ccncc3)c(N)c2c(C)c1Cl,inactive
7,Cc1nc2sc(C(=O)NCc3ccncn3)c(N)c2c(C)c1Cl,inactive
8,Cc1nc2sc(C(=O)NC3CC3)c(N)c2c(C)c1Cl,inactive
9,Cc1nc2sc(C(=O)NCc3ccccc3)c(N)c2c(C)c1Cl,inactive

# — PubChem BioAssay AID588745 (Vanderbilt Specialized Chemistry Center, 2011)
